Blank lines part the entries; values can stand above or below the substance they belong to.
Key:
[1] = system: PIK3R-derived SH2 domains; experiment: FP saturation binding, domain family; set-up: species or system human; settings: FP, result in words
Method in brief: (§1)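 Multi-SH2 genes were used as tandem proteins that kept the linker residues. Automated high-throughput FP saturation binding was run against 178 synthetic phosphopeptides from RTK, GAB1 and androgen receptor tyrosine sites. Millipolarization readings were fitted to P_obs = Pmax·[Protein]/(K_D+[Protein]) by least squares regression to give K_D.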

Shp2/PTPN11 SH2 domain = biological target: T1, Shp2/PTPN11 SH2 domain (Homo sapiens, UniProt Q06124); experiment: FP saturation binding, construct not stated; settings: result in words
T1 sequence (Q06124 2-593): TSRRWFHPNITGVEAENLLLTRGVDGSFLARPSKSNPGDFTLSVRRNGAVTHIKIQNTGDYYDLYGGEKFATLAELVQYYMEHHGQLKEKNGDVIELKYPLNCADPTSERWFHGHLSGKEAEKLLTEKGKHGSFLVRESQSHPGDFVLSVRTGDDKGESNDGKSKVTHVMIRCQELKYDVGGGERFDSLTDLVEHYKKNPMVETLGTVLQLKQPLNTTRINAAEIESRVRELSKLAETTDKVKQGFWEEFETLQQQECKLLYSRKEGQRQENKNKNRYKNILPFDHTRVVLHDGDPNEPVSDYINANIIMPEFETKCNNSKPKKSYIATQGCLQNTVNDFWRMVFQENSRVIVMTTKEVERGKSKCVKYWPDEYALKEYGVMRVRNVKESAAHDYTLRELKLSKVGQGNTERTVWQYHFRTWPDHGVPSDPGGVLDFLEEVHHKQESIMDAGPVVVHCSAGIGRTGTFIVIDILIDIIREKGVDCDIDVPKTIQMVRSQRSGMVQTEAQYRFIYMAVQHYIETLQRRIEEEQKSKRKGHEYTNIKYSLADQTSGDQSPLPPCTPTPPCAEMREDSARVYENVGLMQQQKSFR
Method in brief: as §1

CRK SH2 domain = CRK SH2 domain (Homo sapiens, UniProt P46108); experiment: FP saturation binding; settings: result in words
Method in brief: as §1

[2] = system: c-Src family kinase SH2 domains; experiment: FP saturation binding, domain family; set-up: species or system human; settings: result in words
Method in brief: as §1

PIK3R1 SH2 domains = PIK3R1 SH2 domains (Homo sapiens, UniProt P27986); experiment: FP saturation binding, construct not stated; settings: result in words
Method in brief: as §1

PIK3R3 SH2 domains = experiment: FP saturation binding, construct not stated; set-up: species or system human; settings: result in words
Method in brief: as §1

PLCG1 SH2 domains = biological target: T2, PLCG1 SH2 domains (Homo sapiens, UniProt P19174); experiment: FP saturation binding, construct not stated; settings: result in words
T2 sequence (P19174 550-756 limits assumed): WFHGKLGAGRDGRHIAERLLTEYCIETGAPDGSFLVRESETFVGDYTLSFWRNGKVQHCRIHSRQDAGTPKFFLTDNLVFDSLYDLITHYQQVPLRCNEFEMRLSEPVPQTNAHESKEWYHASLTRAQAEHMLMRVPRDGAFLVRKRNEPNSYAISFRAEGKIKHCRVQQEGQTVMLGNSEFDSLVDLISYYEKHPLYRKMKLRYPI
Method in brief: as §1

RASA1 SH2 domains = biological target: T3, RASA1 SH2 domains (Homo sapiens, UniProt P20936); experiment: FP saturation binding, construct not stated; settings: result in words
T3 sequence (P20936 181-441 limits assumed): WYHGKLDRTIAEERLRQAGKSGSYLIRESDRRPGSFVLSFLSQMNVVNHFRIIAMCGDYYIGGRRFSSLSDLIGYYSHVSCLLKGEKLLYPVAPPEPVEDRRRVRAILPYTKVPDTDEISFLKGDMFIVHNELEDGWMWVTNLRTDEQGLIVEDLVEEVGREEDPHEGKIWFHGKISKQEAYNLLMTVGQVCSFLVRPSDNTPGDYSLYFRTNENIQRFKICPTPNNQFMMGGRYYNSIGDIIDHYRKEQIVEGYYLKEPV
Method in brief: as §1

[3] = system: tensin family SH2 domains; experiment: FP saturation binding, domain family; set-up: species or system human; settings: result in words
Method in brief: as §1

SH2D1A SH2 domain = SH2D1A SH2 domain (Homo sapiens, UniProt O60880); experiment: FP saturation binding; settings: result in words
Method in brief: as §1

SH2D1B SH2 domain = biological target: T4, SH2D1B SH2 domain (Homo sapiens, UniProt O14796); experiment: FP saturation binding; settings: result in words
T4 sequence (O14796 5-101 limits assumed): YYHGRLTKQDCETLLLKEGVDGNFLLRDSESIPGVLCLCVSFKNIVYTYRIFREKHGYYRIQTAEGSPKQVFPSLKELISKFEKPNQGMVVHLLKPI
Method in brief: as §1

GRB2 SH2 domain = GRB2 SH2 domain (Homo sapiens, UniProt P62993); experiment: FP saturation binding; settings: result in words
Method in brief: (§2)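 Tandem SH2 proteins were kept with their linkers. Synthetic phosphotyrosine peptides were run in automated high-throughput FP saturation binding. Millipolarization was fitted to Pobs = Pmax·[Protein]/(KD+[Protein]) by least squares to give KD per protein/peptide pair.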

GRAP2 SH2 domain = GRAP2 SH2 domain (Homo sapiens, UniProt O75791); experiment: FP saturation binding; settings: result in words
Method in brief: as §2

SHC1 SH2 domain = biological target: T5, SHC1 SH2 domain (Homo sapiens, UniProt P29353); experiment: FP saturation binding; settings: result in words
T5 sequence (P29353 488-579 limits assumed): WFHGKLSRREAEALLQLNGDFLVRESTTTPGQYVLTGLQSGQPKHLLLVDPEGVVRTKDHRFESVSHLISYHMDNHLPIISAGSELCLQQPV
Method in brief: as §2

[4] = biological target: PIK3R3 (C-terminal domain), PIK3R3.C (Homo sapiens, UniProt Q92569); experiment: FP saturation binding; settings: result in words
Method in brief: as §1

[5] = biological target: PLCG1 (NC tandem domain), PLCG1.NC (Homo sapiens, UniProt P19174); experiment: FP saturation binding; settings: result in words
Method in brief: as §1

[6] = system: 93 SH2 domains and 2 phosphotyrosine binding (PTB) domains; experiment: High throughput FP, whole domain panel; set-up: species or system human; settings: result in words
Method in brief: as §1

[7] = biological target: T6, SHC1 PTB domain (SHC1.PTB) (Homo sapiens, UniProt P29353); experiment: FP saturation binding; settings: result in words
T6 sequence (P29353 156-339 limits assumed): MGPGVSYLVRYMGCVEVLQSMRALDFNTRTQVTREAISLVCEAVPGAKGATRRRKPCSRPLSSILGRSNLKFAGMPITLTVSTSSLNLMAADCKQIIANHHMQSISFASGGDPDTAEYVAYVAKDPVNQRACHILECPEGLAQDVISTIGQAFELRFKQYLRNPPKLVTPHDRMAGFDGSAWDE
Method in brief: as §1

CRKL SH2 domain = CRKL SH2 domain (Homo sapiens, UniProt P46109); experiment: FP saturation binding; settings: result in words
Method in brief: as §1

Sequence of CRK SH2 domain (P46108 13-118 limits assumed): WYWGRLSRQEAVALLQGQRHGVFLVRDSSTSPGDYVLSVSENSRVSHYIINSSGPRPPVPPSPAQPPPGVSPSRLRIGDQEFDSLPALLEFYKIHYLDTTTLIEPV
Sequence of PIK3R1 SH2 domains (P27986 2-724): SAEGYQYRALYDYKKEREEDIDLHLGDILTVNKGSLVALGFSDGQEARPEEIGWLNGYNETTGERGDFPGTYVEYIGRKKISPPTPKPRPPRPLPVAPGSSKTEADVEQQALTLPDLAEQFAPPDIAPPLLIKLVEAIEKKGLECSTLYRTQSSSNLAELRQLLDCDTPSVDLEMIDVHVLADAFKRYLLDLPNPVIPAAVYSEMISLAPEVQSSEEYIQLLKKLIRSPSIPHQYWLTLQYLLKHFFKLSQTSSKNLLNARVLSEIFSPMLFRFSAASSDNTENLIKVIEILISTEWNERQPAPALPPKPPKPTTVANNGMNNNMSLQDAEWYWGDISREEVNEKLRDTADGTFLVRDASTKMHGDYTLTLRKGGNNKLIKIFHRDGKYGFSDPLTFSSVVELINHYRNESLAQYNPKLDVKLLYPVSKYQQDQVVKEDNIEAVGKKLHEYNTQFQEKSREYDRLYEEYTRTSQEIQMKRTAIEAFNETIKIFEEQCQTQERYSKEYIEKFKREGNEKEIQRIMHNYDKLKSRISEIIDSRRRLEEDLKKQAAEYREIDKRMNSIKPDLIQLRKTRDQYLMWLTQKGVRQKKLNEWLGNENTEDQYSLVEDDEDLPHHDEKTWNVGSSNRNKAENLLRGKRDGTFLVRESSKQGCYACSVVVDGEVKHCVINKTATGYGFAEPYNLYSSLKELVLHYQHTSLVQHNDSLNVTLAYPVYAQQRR
Sequence of CRKL SH2 domain (P46109 14-102 limits assumed): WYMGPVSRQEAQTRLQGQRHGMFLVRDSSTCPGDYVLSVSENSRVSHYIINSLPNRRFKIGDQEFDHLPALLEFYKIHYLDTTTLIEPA
Sequence of GRAP2 SH2 domain (O75791 58-149 limits assumed): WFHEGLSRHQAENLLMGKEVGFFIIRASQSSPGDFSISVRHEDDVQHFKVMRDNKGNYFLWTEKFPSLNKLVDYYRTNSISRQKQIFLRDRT
Sequence of SH2D1A SH2 domain (O60880 6-104 limits assumed): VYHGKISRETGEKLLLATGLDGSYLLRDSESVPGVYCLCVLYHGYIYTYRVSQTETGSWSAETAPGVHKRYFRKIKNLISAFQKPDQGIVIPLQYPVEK
Sequence of GRB2 SH2 domain (P62993 60-152 limits assumed): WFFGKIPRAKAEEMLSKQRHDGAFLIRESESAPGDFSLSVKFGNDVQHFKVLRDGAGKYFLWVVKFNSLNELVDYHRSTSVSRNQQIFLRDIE

Substance: LDENXVPMNPNSd [GAB1 Tyr(P)-447]
recruitment of PIK3R1 (PIK3R1 SH2 domains): confirmed
recruitment of PIK3R3 (PIK3R3 SH2 domains): high affinity

Substance: VSISXDIPPTPGd [GAB1 Tyr(P)-307]
recruitment of CRK SH2 domain (CRK SH2 domain): no CRK SH2 domain interactions
recruitment of PLCG1 SH2 domains (PLCG1 SH2 domains): confirmed
recruitment of RASA1 SH2 domains (RASA1 SH2 domains): confirmed

Substance: QEANXVPMTPGTd [GAB1 Tyr(P)-472]
recruitment of PIK3R1 (PIK3R1 SH2 domains): confirmed
recruitment of PIK3R3 (PIK3R3 SH2 domains): high affinity

Substance: LPPPXQLINVPPd [GAB1 Tyr(P)-162]
interaction with SHC1 SH2 domain (SHC1 SH2 domain): unable to detect

Substance: PGNTXQIPRTFPd [GAB1 Tyr(P)-317]
recruitment of RASA1 SH2 domains (RASA1 SH2 domains): confirmed

Substance: ERVDXVVVDQQKd [GAB1 Tyr(P)-689]
interaction with SHC1 SH2 domain (SHC1 SH2 domain): interactions were identified
recruitment of SH2D1B SH2 domain (SH2D1B SH2 domain): able to recruit
recruitment of PIK3R (PI3KR) SH2 domains [1]: able to recruit
recruitment of PLCG1 SH2 domains (PLCG1 SH2 domains): able to recruit
recruitment of Shp2/PTPN11 SH2 domain (Shp2/PTPN11 SH2 domain): unable to recruit
recruitment of c-Src family kinase SH2 domains [2]: able to recruit

Substance: YSGPXGDMRLETd [AR Tyr(P)-534]
recruitment of PIK3R3 (C-terminal domain) [4]: did recruit
recruitment of PLCG1 (NC tandem domain) [5]: did recruit
recruitment of c-Src family kinase SH2 domains [2]: did not recruit
recruitment across the SH2 domain panel [6]: interacted with few SH2 domains

Substance: KLKRXAWKRRWFd [GAB1 Tyr(P)-24]
recruitment of CRK SH2 domain (CRK SH2 domain): CRK SH2 domain recruitment
interaction with SHC1 PTB domain [7]: interactions were observed

Substance: DSSLXNLPRSYSd [GAB1 Tyr(P)-259]
recruitment of CRK SH2 domain (CRK SH2 domain): no CRK SH2 domain interactions
recruitment of CRKL SH2 domain (CRKL SH2 domain): CRKL SH2 domain interactions

Substance: FENSXIFDINTId [GAB1 Tyr(P)-83]
interaction with SHC1 SH2 domain (SHC1 SH2 domain): interactions were identified
interaction with SHC1 PTB domain [7]: interactions were observed

Continued, values first:

recruitment of PIK3R (PI3KR) SH2 domains [1]: moderate recruitment
recruitment of Shp2/PTPN11 SH2 domain (Shp2/PTPN11 SH2 domain): recruit
Substance: LQPEXCPDPLYEd [c-Met Tyr(P)-1307]

recruitment of CRK SH2 domain (CRK SH2 domain): recruited
recruitment of c-Src family kinase SH2 domains [2]: recruited
Substance: EYCCXGDLLNFLd [c-Kit Tyr(P)-675]

recruitment of CRK SH2 domain (CRK SH2 domain): recruited
recruitment of tensin family SH2 domains [3]: recruited
Substance: DVWSXGIFLWELd [c-Kit Tyr(P)-855]

recruitment of SH2D1A SH2 domain (SH2D1A SH2 domain): interactions
recruitment of SH2D1B SH2 domain (SH2D1B SH2 domain): interactions
recruitment of PLCG1 SH2 domains (PLCG1 SH2 domains): interactions
recruitment of RASA1 SH2 domains (RASA1 SH2 domains): interactions
recruitment of Shp2/PTPN11 SH2 domain (Shp2/PTPN11 SH2 domain): recruit
recruitment of c-Src family kinase SH2 domains [2]: interactions
recruitment of tensin family SH2 domains [3]: interactions
Substance: CVAPXPSLLSSEd [c-Met Tyr(P)-1365]

recruitment of GRB2 SH2 domain (GRB2 SH2 domain): detectably recruited
recruitment of GRAP2 SH2 domain (GRAP2 SH2 domain): detectably recruited
Substance: EAALXKNLLHSKd [c-Kit Tyr(P)-703]

recruitment of Shp2/PTPN11 SH2 domain (Shp2/PTPN11 SH2 domain): recruit
Substance: DITVXLLQGRRLd [c-Met Tyr(P)-1295]

Source: paper PMC4083110 (Molecular & Cellular Proteomics : MCP, 2014)
